Measured values gathered from unrelated publications.
RPS6KA6 N-terminal kinase domain: Ribosomal protein S6 kinase alpha-6, N-terminal kinase domain (RPS6KA6, Homo sapiens, UniProt Q9UK32)
RPS6KA6 C-terminal kinase domain: Ribosomal protein S6 kinase alpha-6, C-terminal kinase domain (RPS6KA6, Homo sapiens, UniProt Q9UK32)
RPS6KA6: Ribosomal protein S6 kinase alpha-6 (RPS6KA6, Homo sapiens, UniProt Q9UK32)

SMILES | target | read-out | mode | method | tested at | quantity | result
Cc1nn(C)cc1-c1nc2c(N3CCN(Cc4ccc(Cl)cc4)CC3)c(Cl)cnc2[nH]1 | RPS6KA6 N-terminal kinase domain | binding | – | competition with immobilised ligand | 1 µM | remaining binding | 66%
N#CC1(c2ccccn2)CCN(Cc2cc(C(=O)O)c(=O)n3ccccc23)CC1 | RPS6KA6 C-terminal kinase domain | cell-free assay | – | competition with immobilised ligand | 1 µM | remaining binding | 97%
Nc1ncc(-c2nc(N3CCOCC3)nc(N3CCOCC3)n2)c(C(F)F)n1 | RPS6KA6 C-terminal kinase domain | binding | – | competition with immobilised ligand | 10 µM | remaining binding | 94%
O=c1[nH]c2ccccc2n1C1CCN(Cc2ccc(-c3[nH]c4cc5ncnc5cc4nc3-c3ccccc3)cc2)CC1 | RPS6KA6 | cell-free assay | – | – | 0.5 µM | remaining signal | 109%
Cn1cc(-c2cccc(N3CCc4c(sc5c4CC(C)(C)C5)C3=O)c2CO)cc(Nc2ccncn2)c1=O | RPS6KA6 | enzyme activity | inhibitor | – | 1 µM | inhibition | 9%
Cn1cncc1[C@](O)(COc1ccc(C#N)cc1-c1ccc(OC(F)(F)F)cc1)c1ccc(C#N)cc1 | RPS6KA6 N-terminal kinase domain | cell-free assay | – | competition with immobilised ligand | 1 µM | remaining binding | 91%
Cn1cc(-c2cc(F)cc(N3CCn4c(cc5c4CCCC5)C3=O)c2CO)cc(Nc2ccc(N3CCN(C4COC4)CC3)cn2)c1=O | RPS6KA6 | enzyme activity | inhibitor | – | 0.1 µM | inhibition | 2%
CC(C)(C)c1cc(C=C(C#N)C#N)cc(Br)c1O | RPS6KA6 | enzyme activity | inhibitor | – | 0.5 µM | remaining activity | 101%
COc1cc(Nc2ncc(F)c(Nc3ccc4c(n3)NC(=O)C(C)(C)O4)n2)cc(OC)c1OC | RPS6KA6 N-terminal kinase domain | binding | – | competition with immobilised ligand | 10 µM | inhibition | 70%
